Results as given in ChEMBL document CHEMBL4024752, “Noncovalent Protein Arginine Deiminase (PAD) Inhibitors Are Efficacious in Animal Models of Multiple Sclerosis” (J Med Chem, 2017).
Active and inactive are the calls of the source. The calls are words filed in the database; no cut-off is given here.

Key:
[1] = molecular target: Protein-arginine deiminase type-4 (Homo sapiens, UniProt Q9UM07); assay: Inhibition of full length human GST-tagged PAD4 expressed in baculovirus infected Sf9 insect cells preincubated for 30 mins followed by substrate addition measured after 30 mins
[2] = molecular target: T1, Protein-arginine deiminase type-1 (Homo sapiens, UniProt Q9ULC6); assay: Inhibition of full length human GST-tagged PAD1 expressed in baculovirus infected Sf9 insect cells preincubated for 30 mins followed by substrate addition measured after 30 mins
T1 sequence (Q9ULC6 whole entry): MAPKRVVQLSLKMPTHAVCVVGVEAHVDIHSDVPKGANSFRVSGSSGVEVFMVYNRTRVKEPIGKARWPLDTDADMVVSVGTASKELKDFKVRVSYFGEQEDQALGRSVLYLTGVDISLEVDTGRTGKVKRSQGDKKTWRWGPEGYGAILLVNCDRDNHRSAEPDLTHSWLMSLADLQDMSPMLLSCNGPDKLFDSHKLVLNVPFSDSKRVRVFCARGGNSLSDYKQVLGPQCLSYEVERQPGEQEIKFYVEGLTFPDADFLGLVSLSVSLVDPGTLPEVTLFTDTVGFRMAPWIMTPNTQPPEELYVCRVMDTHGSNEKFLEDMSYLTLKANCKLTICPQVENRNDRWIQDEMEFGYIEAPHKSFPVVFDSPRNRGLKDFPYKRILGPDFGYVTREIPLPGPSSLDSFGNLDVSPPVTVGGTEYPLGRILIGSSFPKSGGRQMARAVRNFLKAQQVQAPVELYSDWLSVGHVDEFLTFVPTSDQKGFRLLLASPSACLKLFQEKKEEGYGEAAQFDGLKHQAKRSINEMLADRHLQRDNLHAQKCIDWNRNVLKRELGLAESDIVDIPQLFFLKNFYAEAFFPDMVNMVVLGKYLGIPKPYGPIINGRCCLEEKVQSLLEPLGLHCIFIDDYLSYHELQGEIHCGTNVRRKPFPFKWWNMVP
Outline: (§1)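 Colorimetric citrulline assay at 37 °C in 100 mM Tris, 100 mM NaCl, 10 mM CaCl2, 5 mM DTT, pH 7.5, with about 5% DMSO. Enzyme (hPAD1 50 nM, mPAD2 100 nM) was preincubated with inhibitor (0.1–10 mM) for 30 min. Substrate was then added at 5 mM final for a further 30 min. Diacetyl monoxime/thiosemicarbazide reagent was added, samples were boiled 15 min, and A530 was read.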

[3] = molecular target: Protein-arginine deiminase type-2 (Mus musculus, UniProt Q08642); assay: Inhibition of full length mouse GST-tagged PAD2 expressed in baculovirus infected Sf9 insect cells preincubated for 30 mins followed by substrate addition measured after 30 mins; outline: as §1
Mus musculus [4] = assay: Antiinflammatory activity in MOG (35 to 55 residues)-induced C57BL/6 mouse autoimmune encephalomyelitis model assessed as improvement in physical disability at 50 mg/kg, ip administered daily measured on day 35 post immunization; assay type: functional, organism-based
Outline: (§2)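 Female C57BL/6 mice, 8 weeks old, were immunized s.c. with 100 µg MOG peptide in CFA, plus 400 ng pertussis toxin i.p. at immunization and again at 48 h. Daily i.p. dosing at 50 mg/kg in PBS (pH 7.5) began at clinical score 2 and continued up to 60 days. Controls got an equal volume of PBS (n=5 vs 7). Clinical score and body weight were recorded daily.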

Mus musculus [5] = assay: Antiinflammatory activity in MOG (35 to 55 residues)-induced C57BL/6 mouse autoimmune encephalomyelitis model assessed as survival rate at 50 mg/kg, ip administered daily up to 60 days (reference value: 80%); assay type: functional; settings: C57BL/6, ip, 1440 h
Mus musculus [6] = assay: Antiinflammatory activity in MOG (35 to 55 residues)-induced C57BL/6 mouse autoimmune encephalomyelitis model assessed as reduction in inflammation in spinal cord at 50 mg/kg, ip administered daily measured at day 60 post immunization; assay type: functional, organism-based; settings: in the assay text read “brain” for “spinal cord”
Outline: (§3)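 MOG/CFA-immunized female C57BL/6 mice were treated daily at 50 mg/kg i.p. in PBS from score 2 for up to 60 days; controls received PBS. At study end, brain and spinal cord sections were stained with H&E and Luxol Fast Blue. Inflammation was quantified as inflamed area over total tissue area by positive pixel count.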

Mus musculus [7] = assay: Antiinflammatory activity in MOG (35 to 55 residues)-induced C57BL/6 mouse autoimmune encephalomyelitis model assessed as reduction in lesions in cerebellum at 50 mg/kg, ip administered daily up to 60 days by LFB/H and E staining based assay; assay type: functional, organism-based; outline: as §3
Mus musculus [8] = assay: Antiinflammatory activity in MOG (35 to 55 residues)-induced C57BL/6 mouse autoimmune encephalomyelitis model assessed as reduction in lesions in olfactory tract at 50 mg/kg, ip administered daily up to 60 days by LFB/H and E staining based assay; assay type: functional, organism-based; outline: as §3
Mus musculus [9] = assay: Antiinflammatory activity in MOG (35 to 55 residues)-induced C57BL/6 mouse autoimmune encephalomyelitis model assessed as reduction in lesions in internal capsule at 50 mg/kg, ip administered daily by LFB/H and E staining based assay; assay type: functional, organism-based; outline: as §3
Mus musculus [10] = assay: Antiinflammatory activity in MOG (35 to 55 residues)-induced C57BL/6 mouse autoimmune encephalomyelitis model assessed as reduction in accumulation of CD3 positive T-cells in brain at 50 mg/kg, ip administered daily up to 60 days by immunohistochemistry; assay type: functional, organism-based
Outline: (§4)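 MOG/CFA-immunized female C57BL/6 mice were dosed daily at 50 mg/kg i.p. in PBS from score 2 for up to 60 days; PBS controls n=5, treated n=7. Brain sections were immunostained with anti-CD3. Stained cells per µm² were averaged over randomly selected areas.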

Mus musculus [11] = assay: Antiinflammatory activity in MOG (35 to 55 residues)-induced C57BL/6 mouse autoimmune encephalomyelitis model assessed as reduction in accumulation of CD3 positive T-cells in internal capsule at 50 mg/kg, ip administered daily up to 60 days by immunohistochemistry; assay type: functional, organism-based; outline: as §4
Mus musculus [12] = assay: Antiinflammatory activity in MOG (35 to 55 residues)-induced C57BL/6 mouse autoimmune encephalomyelitis model assessed as reduction in accumulation of CD3 positive T-cells in cerebellum at 50 mg/kg, ip administered daily up to 60 days by immunohistochemistry; assay type: functional, organism-based; outline: as §4
[13] = Elimination rate constant in C57BL/6 mouse serum at 50 mg/kg, ip administered as single dose measured up to 360 mins by UPLC-MS analysis; assay type: ADME, organism-based
Outline: (§5)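 Healthy female C57BL/6 mice (n = 27, 18–22 g) received one i.p. dose of 50 mg/kg, given as a 10 mg/mL aqueous solution (equimolar HCl, pH raised to 6 with NaHCO3). Blood and brain were sampled at 0, 5, 15, 30, 45, 60, 120, 240 and 360 min, 3 mice per time point. Samples were spiked with benzophenone internal standard, lyophilized, extracted into methanol, and quantified by C18 UPLC-MS.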

[14] = Half life in C57BL/6 mouse serum at 50 mg/kg, ip administered as single dose by UPLC-MS analysis; assay type: ADME, organism-based; outline: as §5
[15] = Cmax in C57BL/6 mouse serum at 50 mg/kg, ip administered as single dose measured up to 360 mins by UPLC-MS analysis; assay type: ADME, organism-based; design: dose 50 mg/kg, route intraperitoneal; outline: as §5
[16] = Tmax in C57BL/6 mouse serum at 50 mg/kg, ip administered as single dose measured up to 360 mins by UPLC-MS analysis; assay type: ADME, organism-based; outline: as §5
[17] = AUC (0 to 360 mins) in C57BL/6 mouse serum at 50 mg/kg, ip administered as single dose by UPLC-MS analysis; assay type: ADME, organism-based; design: dose 50 mg/kg, time < 6 hr, route intraperitoneal; outline: as §5
[18] = Elimination rate constant in C57BL/6 mouse brain at 50 mg/kg, ip administered as single dose measured up to 360 mins by UPLC-MS analysis; assay type: ADME, organism-based; outline: as §5
[19] = Half life in C57BL/6 mouse brain at 50 mg/kg, ip administered as single dose by UPLC-MS analysis; assay type: ADME, organism-based; outline: as §5
[20] = Cmax in C57BL/6 mouse brain at 50 mg/kg, ip administered as single dose measured up to 360 mins by UPLC-MS analysis; assay type: ADME, organism-based; design: dose 50 mg/kg, route intraperitoneal; outline: as §5
[21] = Tmax in C57BL/6 mouse brain at 50 mg/kg, ip administered as single dose measured up to 360 mins by UPLC-MS analysis; assay type: ADME, organism-based; outline: as §5
[22] = AUC (0 to 360 mins) in C57BL/6 mouse brain at 50 mg/kg, ip administered as single dose by UPLC-MS analysis; assay type: ADME, organism-based; design: time < 6 hr, dose 50 mg/kg, route intraperitoneal; outline: as §5
Mus musculus [23] = assay: Toxicity in MOG (35 to 55 residues)-induced C57BL/6 mouse autoimmune encephalomyelitis model assessed as bdoy weight cahnges at 50 mg/kg, ip administered daily up to 60 days; assay type: organism-based; settings: in vivo, 1440 h; outline: as §2

Chain of Protein-arginine deiminase type-2 (Q08642 whole entry, the tested form may be a part): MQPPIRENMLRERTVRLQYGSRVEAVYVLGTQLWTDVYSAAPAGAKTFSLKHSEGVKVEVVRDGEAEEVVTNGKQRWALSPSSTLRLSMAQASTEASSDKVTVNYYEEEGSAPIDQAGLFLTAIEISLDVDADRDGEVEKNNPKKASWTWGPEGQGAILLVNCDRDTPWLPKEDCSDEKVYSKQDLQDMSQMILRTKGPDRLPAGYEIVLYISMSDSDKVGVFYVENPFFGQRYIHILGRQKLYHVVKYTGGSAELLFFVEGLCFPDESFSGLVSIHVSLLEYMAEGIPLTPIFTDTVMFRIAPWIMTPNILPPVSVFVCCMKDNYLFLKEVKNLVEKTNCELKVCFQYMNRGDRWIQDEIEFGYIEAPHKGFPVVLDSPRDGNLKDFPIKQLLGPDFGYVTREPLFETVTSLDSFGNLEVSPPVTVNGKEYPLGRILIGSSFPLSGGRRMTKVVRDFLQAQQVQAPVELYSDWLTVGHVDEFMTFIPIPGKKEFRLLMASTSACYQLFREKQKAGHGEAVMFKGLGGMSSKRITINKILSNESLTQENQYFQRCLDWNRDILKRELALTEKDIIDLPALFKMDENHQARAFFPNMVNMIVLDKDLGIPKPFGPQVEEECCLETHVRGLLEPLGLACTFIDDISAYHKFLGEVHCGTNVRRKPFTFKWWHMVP
Chain of Protein-arginine deiminase type-4 (Q9UM07 whole entry): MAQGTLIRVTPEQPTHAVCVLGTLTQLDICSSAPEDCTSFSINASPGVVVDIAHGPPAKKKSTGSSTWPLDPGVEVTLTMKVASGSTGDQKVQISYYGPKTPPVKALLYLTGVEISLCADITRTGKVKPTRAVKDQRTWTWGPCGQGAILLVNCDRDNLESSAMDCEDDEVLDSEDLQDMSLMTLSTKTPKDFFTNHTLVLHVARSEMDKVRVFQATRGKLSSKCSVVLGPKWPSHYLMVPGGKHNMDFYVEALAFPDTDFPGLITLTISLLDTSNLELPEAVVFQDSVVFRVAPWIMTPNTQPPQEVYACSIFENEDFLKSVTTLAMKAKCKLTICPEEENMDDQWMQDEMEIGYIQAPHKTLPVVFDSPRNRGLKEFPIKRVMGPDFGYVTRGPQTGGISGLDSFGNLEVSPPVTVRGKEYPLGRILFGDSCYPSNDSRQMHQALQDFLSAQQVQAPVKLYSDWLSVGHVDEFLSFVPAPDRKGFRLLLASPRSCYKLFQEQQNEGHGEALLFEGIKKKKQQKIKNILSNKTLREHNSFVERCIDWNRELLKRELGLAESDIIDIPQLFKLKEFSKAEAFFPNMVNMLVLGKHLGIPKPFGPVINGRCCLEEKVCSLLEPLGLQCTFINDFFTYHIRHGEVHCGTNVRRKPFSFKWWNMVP

With `O=C(N[C@@H](CCn1ccnn1)C(=O)NCc1ccccc1)c1ccco1` the Ki [1] was 2820 µM, the Ki [2] was 1090 µM and the Ki [3] was 282 µM.
For `Cl.Cn1cccc1C(=O)N[C@@H](CCn1ccnc1)C(=O)NCc1ccccc1`, the Activity (Mus musculus [4]) was “Active”, the survival at 50 mg/kg (Mus musculus [5]) was 100% and the Activity (Mus musculus [6]) was “Active”. The Activity (Mus musculus [7]) was “Active”, the Activity (Mus musculus [8]) was “Active” and the Activity (Mus musculus [9]) was “Active”. The Activity (Mus musculus [10]) was “Active”, the Activity (Mus musculus [11]) was “Active” and the Activity (Mus musculus [12]) was “Active”. It also gave a k el at 6 h [13] of 0.000333 s⁻¹, a half-life [14] of 34.8 min and a Cmax [15] of 12000 ng/mL. For the same molecule, the Tmax [16] was 15 min, the AUC(0-t) at 6 h [17] was 8460 ng·h/mL and the k el at 6 h [18] was 0.0003 s⁻¹. It also gave a half-life [19] of 38.5 min, a Cmax [20] of 170 ng/mL and a Tmax [21] of 15 min. The AUC(0-t) at 6 h [22] was 105 ng·h/mL and the Activity (Mus musculus [23]) was “Non-Toxic”.
Molecule `Cn1cccc1C(=O)N[C@@H](CCn1ccnn1)C(=O)NCc1ccccc1` has a Ki [2] of 112 µM and a Ki [3] of 71 µM.
